Results as given in ChEMBL document CHEMBL5712889, “Neuronal activity controls Bdnf expression via Polycomb de-repression and CREB/CBP/JMJD3 activation in mature neurons” (Nat Commun, 2016).
Active and inactive are the calls of the source.

How the values were obtained:
Type in all cases: functional, cell-based
Hippocampal neurone [1] = test: Anti-neuronal activity against hippocampal neuron in Wistar rat assessed as blocked transcriptional activation of promoters II by qPCR assay analysis
How it was run: (§1)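 Rat hippocampal cultures (15 DIV) were pretreated for 1 h with 10 µM SB203580 (p38 inhibitor), then given 20 µM NMDA for 5 min. Bdnf transcripts were measured by RT-qPCR 30 min after NMDA, using 0.5 µM primers and Gapdh, GusB and Pgk1 as reference genes. Samples were compared with non-stimulated controls; n = independent cultures.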

Hippocampal neurone [2] = test: Anti-neuronal activity against hippocampal neuron in Wistar rat assessed as blocked transcriptional activation of promoters VI by qPCR assay analysis; how it was run: as §1
Hippocampal neurone [3] = test: Anti-neuronal activity against hippocampal neuron in Wistar rat assessed as H3K27Ac promoters I by qPCR assay analysis
How it was run: (§2)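 E18 Wistar rat hippocampal neurons were cultured 15 DIV and stimulated with 20 µM NMDA for 5 min, then the medium was replaced. Cells were crosslinked with 1% formaldehyde for 10 min at 37 °C and chromatin sonicated to 400–700 bp. 100 µg protein per overnight immunoprecipitation at 4 °C, with rabbit IgG as negative control. Promoter DNA was quantified by qPCR against unstimulated controls; n = independent cultures.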

Hippocampal neurone [4] = test: Anti-neuronal activity against hippocampal neuron in Wistar rat assessed as H3K27Ac promoters VI by qPCR assay analysis; how it was run: as §2
Hippocampal neurone [5] = test: Anti-neuronal activity against hippocampal neuron in Wistar rat assessed as active CREB was found at the BDNF promoters by qPCR assay analysis; how it was run: as §2
Hippocampal neurone [6] = test: Anti-neuronal activity against hippocampal neuron in Wistar rat assessed as blocked recruitment of CBP by qPCR assay analysis; how it was run: as §2
Hippocampal neurone [7] = test: Anti-neuronal activity against hippocampal neuron in Wistar rat assessed as impaired recruitment of JMJD3 by qPCR assay analysis; how it was run: as §2
Hippocampal neurone [8] = test: Anti-neuronal activity against hippocampal neuron in Wistar rat assessed as blocked H3K27Me3 demethylation at promoters IV by qPCR assay analysis; how it was run: as §2
Hippocampal neurone [9] = test: Anti-neuronal activity against hippocampal neuron in Wistar rat assessed as blocked H3K27Me3 demethylation at promoters VI by qPCR assay analysis; how it was run: as §2
Hippocampal neurone [10] = test: Anti-neuronal activity against hippocampal neuron in Wistar rat assessed as higher levels of H3K27Me3 at promoter II by qPCR assay analysis; how it was run: as §2
Hippocampal neurone [11] = test: Anti-neuronal activity against hippocampal neuron in Wistar rat assessed as H89 blocked CREB phosphorylation at Serine 133 by western blot analysis

Measured: Activity

O=C(Nc1ccc(Cl)cc1)c1cc2ccccc2cc1O
active: Hippocampal neurone [1] | Hippocampal neurone [2] | Hippocampal neurone [3] | Hippocampal neurone [4] | Hippocampal neurone [5] | Hippocampal neurone [6] | Hippocampal neurone [7] | Hippocampal neurone [8] | Hippocampal neurone [9] | Hippocampal neurone [10]

O=S(=O)(NCCNC/C=C/c1ccc(Br)cc1)c1cccc2cnccc12
active: Hippocampal neurone [11]
